{"data": "Results pooled from the literature", "target": "Casein kinase I isoform delta (CSNK1D, Homo sapiens, UniProt P48730)", "note": "Protocols differ between the studies behind these lines."}
{"SMILES": "O=C1NC(=O)c2cc(Nc3ccc(F)cc3)c(Nc3ccc(F)cc3)cc21", "test": "cell-free assay", "setting": "0.5 µM", "quantity": "remaining signal", "value": "109%"}
{"SMILES": "O=C(Nc1cnn(-c2csc(C(=O)NC3COC3)c2)c1)Nc1c(F)cccc1Cl", "test": "enzyme activity, inhibitor", "setting": "5 µM", "quantity": "remaining activity", "value": "117%"}
{"SMILES": "CS(=O)(=O)N1CCCC(NC(=O)[C@H](CCC2CCCCC2)NC(=O)c2ccc(CNC(=O)c3cnc4ccccn34)cc2)C1 (stereo partly shown)", "test": "cell-free assay, competition with immobilised ligand", "setting": "0.1 µM", "quantity": "remaining binding", "value": "84%"}
{"SMILES": "CCCS(=O)(=O)Nc1ccc(F)c(C(=O)c2c[nH]c3ncc(-c4ccc(Cl)cc4)cc23)c1F", "test": "enzyme activity, inhibitor", "setting": "1 µM", "quantity": "inhibition", "value": "< 10%"}
{"SMILES": "CCCOc1ccc(OC)c(F)c1C(=O)c1ccc(C(=O)N[C@@H]2CNC[C@H]2NC(=O)c2ccc3[nH]ncc3c2)cc1", "test": "enzyme activity, inhibitor", "setting": "10 µM", "quantity": "remaining activity", "value": "43%"}
{"SMILES": "CN(c1ccnc(CNc2nc(Nc3ccc4c(c3)CC(=O)N4)ncc2C(F)(F)F)n1)S(C)(=O)=O", "test": "cell-free assay, competition with immobilised ligand", "setting": "1 µM", "quantity": "remaining binding", "value": "100%"}
{"SMILES": "Nc1ncnc2c1cnn2-c1ccccc1", "test": "cell-free assay", "setting": "0.5 µM", "quantity": "remaining signal", "value": "79.5%"}
{"SMILES": "C[C@@]1(Cc2ccc(C#N)cc2)C(=O)N(c2cc(Cl)cc(Cl)c2)c2ncc(C(=O)NC3(c4nc(C5CCC5)no4)CC3)n21", "test": "cell-free assay, competition with immobilised ligand", "setting": "1 µM", "quantity": "remaining binding", "value": "100%"}
{"SMILES": "COc1cc(/C=C/C(=O)CC(=O)/C=C/c2ccc(O)c(OC)c2)ccc1O", "test": "enzyme activity, inhibitor", "setting": "1 µM", "quantity": "activity vs control", "value": "105%"}
{"SMILES": "COc1cc2ncnc(Nc3ccc(Oc4ccccc4)cc3C)c2cc1OC", "test": "enzyme activity, inhibitor", "setting": "1 µM", "quantity": "inhibition", "value": "0%"}
{"SMILES": "Cc1cnc(NC2CCOCC2)nc1-n1cnc(C(=O)NC(CN)c2cc(F)cc(Cl)c2)c1 (stereo not shown)", "test": "enzyme activity, inhibitor, radiometric", "setting": "1 µM", "quantity": "remaining activity", "value": "53%"}
{"SMILES": "O=C(Cc1cccc(Cl)c1)Nc1nc2ccccc2s1", "test": "cell-free assay", "setting": "10 µM", "quantity": "inhibition", "value": "> 60%"}
{"SMILES": "Cc1nccc(COC(=O)N2C[C@@H]3[C@@H](CNC(=O)c4ccc5[nH]nnc5c4)[C@@H]3C2)n1", "test": "cell-free assay, competition with immobilised ligand", "setting": "1 µM", "quantity": "remaining binding", "value": "97%"}
{"SMILES": "Cc1cc(NC(=O)c2cccc3cc(-c4cccc5[nH]nc(N)c45)ccc23)ccc1F", "test": "enzyme activity, inhibitor", "setting": "0.1 µM", "quantity": "activity vs control", "value": "96%"}
{"SMILES": "COc1cc(Nc2cnc(C#N)c(O[C@H](C)CN(C)C)n2)ncc1-c1cnn(C)c1", "test": "enzyme activity, inhibitor, radiometric", "setting": "10 µM", "quantity": "remaining activity", "value": "22%"}
{"SMILES": "FC(F)(F)Oc1cccc(-c2cnc3ccc(-c4ccncc4)nn23)c1", "test": "enzyme activity, inhibitor, radiometric", "setting": "1 µM", "quantity": "activity vs control", "value": "100%"}
{"SMILES": "O=C(NCc1ncc(C(F)(F)F)cc1Cl)c1ccc2c(c1)C1(CCS(=O)(=O)CC1)[C@@H](C1CC1)N2S(=O)(=O)c1ccc(F)cc1", "test": "cell-free assay, competition with immobilised ligand", "setting": "1 µM", "quantity": "remaining binding", "value": "93%"}
{"SMILES": "CS(=O)(=O)Nc1cccc(-c2csc(NC(=O)CSc3nc4nccnc4c(=O)n3CCc3ccccc3)n2)c1", "test": "enzyme activity, inhibitor", "setting": "10 µM", "quantity": "inhibition", "value": "10%"}
{"SMILES": "N#CCCc1ccc2c(c1)-c1[nH]c3ccc([N+](=O)[O-])cc3c1CC(=O)N2", "test": "cell-free assay", "setting": "0.5 µM", "quantity": "remaining signal", "value": "97.4%"}
{"SMILES": "CCCOc1ccc([C@H]2[C@H](C(=O)O)[C@@H](c3ccc4c(c3)OCO4)CN2CC(=O)Nc2c(CC)cccc2CC)cc1", "test": "cell-free assay, competition with immobilised ligand", "setting": "1 µM", "quantity": "remaining binding", "value": "80%"}
{"SMILES": "CC(C)(C)c1nc(-c2cccc(NS(=O)(=O)c3c(F)cccc3F)c2F)c(-c2ccnc(N)n2)s1", "test": "enzyme activity, inhibitor, radiometric", "setting": "1 µM", "quantity": "remaining activity", "value": "81%"}
{"SMILES": "CO[C@H]1CC[C@H](CNc2ccc(S(=O)(=O)NC(=O)c3ccc(N4CCN(CC5=C(c6ccc(Cl)cc6)CC(C)(C)CC5)CC4)cc3Oc3cnc4[nH]ccc4c3)cc2[N+](=O)[O-])CC1", "test": "cell-free assay, competition with immobilised ligand", "setting": "1 µM", "quantity": "remaining binding", "value": "93%"}
{"SMILES": "Cc1ccc(NC(=O)c2ccc(C)c(C(F)(F)F)c2)cc1C#Cc1nn(C2CCC(O)CC2)c2ncnc(N)c12 (stereo not shown)", "test": "cell-free assay", "setting": "10 µM", "quantity": "remaining signal", "value": "88%"}
{"SMILES": "Nc1cnc(N2CCc3cc(S(=O)(=O)Nc4c(F)cc(Cl)cc4F)cc(N4CCCC4=O)c32)nc1", "test": "cell-free assay, competition with immobilised ligand", "setting": "1 µM", "quantity": "remaining binding", "value": "98%"}
{"SMILES": "COc1cc2c(N3CCN(C(=O)Nc4ccc(OC(C)C)cc4)CC3)ncnc2cc1OCCCN1CCCCC1", "test": "cell-free assay", "setting": "0.5 µM", "quantity": "remaining signal", "value": "90.9%"}
